Source: ChEMBL document CHEMBL3526056, “Characterization of in vitro glucuronidation clearance of a range of drugs in human kidney microsomes: comparison with liver and intestinal glucuronidation and impact of albumin” (Drug Metab Dispos, 2012)

Key:
[1] = biological target: T1, UDP-glucuronosyltransferase 1A9 (Homo sapiens, UniProt O60656); experiment: Drug metabolism in human kidney microsomes assessed as UGT1A9-mediated unbound intrinsic glucuronidation clearance at 1 uM after 30 to 60 mins by LC-MS/MS analysis in presence of 1% bovine serum albumin; format: ADME
T1 sequence (O60656 whole entry): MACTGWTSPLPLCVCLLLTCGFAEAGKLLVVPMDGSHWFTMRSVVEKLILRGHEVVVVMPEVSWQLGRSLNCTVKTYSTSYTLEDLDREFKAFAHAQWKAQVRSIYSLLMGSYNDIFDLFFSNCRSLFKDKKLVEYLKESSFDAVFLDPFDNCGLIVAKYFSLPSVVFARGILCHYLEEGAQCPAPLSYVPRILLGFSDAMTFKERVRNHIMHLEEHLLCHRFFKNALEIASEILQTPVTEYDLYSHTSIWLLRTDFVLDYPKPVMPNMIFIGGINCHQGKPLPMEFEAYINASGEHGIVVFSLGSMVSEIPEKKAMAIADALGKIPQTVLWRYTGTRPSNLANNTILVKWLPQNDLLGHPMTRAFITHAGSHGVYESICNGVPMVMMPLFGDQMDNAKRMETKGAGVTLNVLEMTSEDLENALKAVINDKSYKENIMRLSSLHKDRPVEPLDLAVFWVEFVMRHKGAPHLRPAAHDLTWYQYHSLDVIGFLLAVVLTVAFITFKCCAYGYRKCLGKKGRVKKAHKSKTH

[2] = biological target: T1, UDP-glucuronosyltransferase 1A9; experiment: Ratio of UGT1A9-mediated unbound intrinsic glucuronidation clearance in human kidney microsomes to UGT1A9-mediated unbound intrinsic glucuronidation clearance in human liver microsomes at 1 uM in presence of 1% bovine serum albumin; format: ADME
How it was run: (§1)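 Unbound intrinsic clearance measured by substrate depletion in kidney and liver microsomes (1 μM drug, 0.1 M phosphate pH 7.1, 5 mM cofactor, 37°C, LC-MS/MS), without or with 1% BSA. Values scaled per g tissue; ratio taken as mean scaled kidney over mean scaled liver value.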

[3] = biological target: T1, UDP-glucuronosyltransferase 1A9; experiment: Ratio of UGT1A9-mediated unbound intrinsic glucuronidation clearance in human intestinal microsomes to UGT1A9-mediated unbound intrinsic glucuronidation clearance in human liver microsomes at 1 uM in presence of 1% bovine serum albumin; format: ADME
[4] = biological target: T1, UDP-glucuronosyltransferase 1A9; experiment: Ratio of UGT1A9-mediated unbound intrinsic glucuronidation clearance in human kidney microsomes to UGT1A9-mediated unbound intrinsic glucuronidation clearance in human intestinal microsomes at 1 uM in presence of 1% bovine serum albumin; format: ADME
[5] = Clearance in iv dosed human; format: ADME, organism-based; conditions: in vivo
[6] = Renal clearance in human; format: ADME, organism-based, Kidney; conditions: in vivo
[7] = Fraction unbound in human plasma
[8] = Ratio of drug level blood to plasma in human; format: ADME; conditions: blood and plasma
Liver microsome [9] = experiment: Fraction metabolized glucuronidation in human liver microsomes in presence of UDP-glucuronosyltransferase; format: ADME
Liver microsome [10] = experiment: Fraction metabolized glucuronidation in human liver microsomes in presence of UDP-glucuronosyltransferase and bovine serum albumin; format: ADME
[11] = Glucuronidation clearance in human liver microsomes; format: ADME
[12] = Glucuronidation clearance in human liver microsomes in presence of bovine serum albumin; format: ADME
[13] = Fraction unbound in human liver microsomes at 1 uM after 30 to 60 mins by LC-MS/MS analysis; format: ADME
[14] = Fraction unbound in human kidney microsomes at 1 uM after 30 to 60 mins by LC-MS/MS analysis; format: ADME
[15] = Fraction unbound in human intestinal microsomes at 1 uM after 30 to 60 mins by LC-MS/MS analysis; format: ADME, Intestine, Microsome
[16] = Fraction unbound in human liver microsomes at 1 uM after 30 to 60 mins by LC-MS/MS analysis in presence of 1% bovine serum albumin; format: ADME; conditions: liver microsomes
Liver microsome [17] = experiment: Unbound intrinsic glucuronidation clearance in human liver microsomes at 1 uM after 30 to 60 mins by LC-MS/MS analysis in presence of UDP-glucuronosyltransferase; format: ADME
How it was run: (§2)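 Alamethicin-activated pooled microsomes (HLM 150 donors; HKM 8; HIM 18). Drug at 1 μM final, preincubated 5 min at 37°C in 0.1 M phosphate pH 7.1 with 3.45 mM MgCl2, 1.15 mM EDTA, 115 μM saccharic acid lactone. Started with […] cofactor (5 mM final), 30–60 min. Cofactor-free controls. Parent depletion by LC-MS/MS, single-exponential k. Corrected by HLM-dialysis fu,inc. Duplicates; n=3 (HIM n=1).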

Liver microsome [18] = experiment: Unbound intrinsic glucuronidation clearance in human liver microsomes at 1 uM after 30 to 60 mins by LC-MS/MS analysis in presence of UDP-glucuronosyltransferase and 1% bovine serum albumin; format: ADME
[19] = Unbound intrinsic glucuronidation clearance in human kidney microsomes at 1 uM after 30 to 60 mins by LC-MS/MS analysis in presence of UDP-glucuronosyltransferase; format: ADME, microsome; how it was run: as §2
[20] = Drug metabolism in human intestinal microsomes assessed as UGT1A8/2B7-mediated unbound intrinsic glucuronidation clearance at 1 uM after 30 to 60 mins by LC-MS/MS analysis in presence of 2% bovine serum albumin; format: ADME, Intestine
[21] = biological target: T1, UDP-glucuronosyltransferase 1A9; experiment: Drug metabolism in human intestinal microsomes assessed as UGT1A9-mediated unbound intrinsic glucuronidation clearance at 1 uM after 30 to 60 mins by LC-MS/MS analysis; format: ADME, Intestine
[22] = biological target: T1, UDP-glucuronosyltransferase 1A9; experiment: Ratio of UGT1A9-mediated unbound intrinsic glucuronidation clearance in human kidney microsomes to UGT1A9-mediated unbound intrinsic glucuronidation clearance in human liver microsomes at 1 uM; format: ADME; how it was run: as §1
[23] = Unbound intrinsic glucuronidation clearance in human kidney microsomes at 1 uM after 30 to 60 mins by LC-MS/MS analysis in presence of UDP-glucuronosyltransferase and 1% bovine serum albumin; format: ADME, microsome
[24] = Unbound intrinsic glucuronidation clearance in human intestinal microsomes at 1 uM after 30 to 60 mins by LC-MS/MS analysis in presence of UDP-glucuronosyltransferase; format: ADME, Intestine, Microsome; how it was run: as §2
[25] = Unbound intrinsic glucuronidation clearance in human intestinal microsomes at 1 uM after 30 to 60 mins by LC-MS/MS analysis in presence of UDP-glucuronosyltransferase and 1% bovine serum albumin; format: ADME, Intestine, Microsome
[26] = Ratio of unbound intrinsic glucuronidation clearance in human kidney microsomes in presence of 1% bovine serum albumin to unbound intrinsic glucuronidation clearance in human kidney microsomes in absence of bovine serum albumin; format: ADME, microsome
How it was run: (§3)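 Unbound intrinsic glucuronidation clearance measured by parent-drug depletion in intestinal or kidney microsomes, once with 1% BSA and once without, under otherwise matched conditions (1 μM drug, pH 7.1 phosphate, 5 mM cofactor, 37°C). Each value was corrected for fu,inc. The ratio is the mean clearance with BSA over the mean without.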

[27] = Ratio of unbound intrinsic glucuronidation clearance in human intestinal microsomes in presence of 1% bovine serum albumin to unbound intrinsic glucuronidation clearance in human intestinal microsomes in absence of bovine serum albumin; format: ADME, Intestine, Microsome; how it was run: as §3
[28] = biological target: T1, UDP-glucuronosyltransferase 1A9; experiment: Drug metabolism in human liver microsomes assessed as UGT1A9-mediated unbound intrinsic glucuronidation clearance at 1 uM after 30 to 60 mins by LC-MS/MS analysis; format: ADME
[29] = biological target: T1, UDP-glucuronosyltransferase 1A9; experiment: Drug metabolism in human kidney microsomes assessed as UGT1A9-mediated unbound intrinsic glucuronidation clearance at 1 uM after 30 to 60 mins by LC-MS/MS analysis; format: ADME
[30] = biological target: T1, UDP-glucuronosyltransferase 1A9; experiment: Ratio of UGT1A9-mediated unbound intrinsic glucuronidation clearance in human intestinal microsomes to UGT1A9-mediated unbound intrinsic glucuronidation clearance in human liver microsomes at 1 uM; format: ADME
[31] = biological target: T1, UDP-glucuronosyltransferase 1A9; experiment: Ratio of UGT1A9-mediated unbound intrinsic glucuronidation clearance in human kidney microsomes to UGT1A9-mediated unbound intrinsic glucuronidation clearance in human intestinal microsomes at 1 uM; format: ADME
[32] = biological target: T1, UDP-glucuronosyltransferase 1A9; experiment: Drug metabolism in human liver microsomes assessed as UGT1A9-mediated unbound intrinsic glucuronidation clearance at 1 uM after 30 to 60 mins by LC-MS/MS analysis in presence of 1% bovine serum albumin; format: ADME

Compound: COc1c(C)c2c(c(O)c1C/C=C(\C)CCC(=O)O)C(=O)OC2 [MYCOPHENOLIC ACID]
- CL free [1]: 17.6 mL/min/g
- Ratio [2]: 1.89
- Ratio [3]: 0.128
- Ratio [4]: 14.8
- clearance [5]: 0.149 L/h/kg
- CL renal [6]: 0.0006 L/h/kg
- fraction unbound [7]: 0.01
- blood plasma ratio [8]: 0.6
- Drug metabolism (Liver microsome [9]): 0.95
- Drug metabolism (Liver microsome [10]): 0.95
- CLhep predicted [11]: 0.238 L/h/kg
- CLhep predicted [12]: 0.238 L/h/kg
- fraction unbound at 1 µM [13]: 0.83
- fraction unbound at 1 µM [14]: 0.91
- fraction unbound at 1 µM [15]: 0.71
- fraction unbound at 1 µM [16]: 0.18
- CL free (Liver microsome [17]): 78.2 µL/min/mg
- CL free (Liver microsome [18]): 233 µL/min/mg
- CL free [19]: 293 µL/min/mg
- CL free [20]: 0.292 mL/min/g
- CL free [21]: 0.244 mL/min/g
- Ratio [22]: 1.2
- CL free [23]: 1370 µL/min/mg
- CL free [24]: 11.8 µL/min/mg
- CL free [25]: 57.8 µL/min/mg
- Ratio [26]: 4.9
- Ratio [27]: 4.7
- CL free [28]: 3.13 mL/min/g
- CL free [29]: 3.75 mL/min/g
- Ratio [30]: 0.078
- Ratio [31]: 15.4
- CL free [32]: 9.32 mL/min/g
